Values after ≈ are worked out from the molar mass of the structure shown. Active and inactive are the calls of the source. The calls are words filed in the database; no cut-off is given here.
Tests used:
[1] = test system: Enterococcus faecium; experiment: Antibacterial activity against vancomycin-resistant Enterococcus faecium ATCC 700221 assessed as bacterial growth inhibition incubated for 16 hrs by broth microdilution susceptibility test; assay type: functional
Procedure, shortened: (§1)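 CLSI broth microdilution with 11 twofold dilutions (0.05–50 μM). Medium was LB for the staphylococci and BHI for VRE 700221. About 10^5 cells per well from a log-phase culture. […] DMSO vehicle up to 0.5% v/v. At least three independent experiments.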

[2] = test system: Staphylococcus aureus; experiment: Antibacterial activity against methicillin-resistant Staphylococcus aureus BAA-1707 assessed as bacterial growth inhibition incubated for 16 hrs by broth microdilution susceptibility test; assay type: functional
Procedure, shortened: (§2)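 CLSI broth microdilution with 11 twofold dilutions (0.05–50 μM). About 10^5 cells per well from a log-phase culture. DMSO vehicle up to 0.5% v/v. At least three independent experiments.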

[3] = Dissociation constant, pKa of the compound at 125 uM by UV-vis spectrophotometric analysis; assay type: physicochemical
Procedure, shortened: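 Compound at 125 μM final in phosphate buffers (KH₂PO₄/Na₂HPO₄) in 1:1 water/methanol, pH 4.07–9.66; ammonium hydroxide added for pH above 9.80. UV-vis scans 200–800 nm to find λmax of phenol and phenolate forms. Absorbance at each λmax plotted against pH.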

[4] = test system: Staphylococcus epidermidis; experiment: Antibacterial activity against methicillin-resistant Staphylococcus epidermidis ATCC 35984 assessed as bacterial growth inhibition incubated for 16 hrs by broth microdilution susceptibility test; assay type: functional; procedure, shortened: as §2
[5] = Binding affinity to Fe2+ assessed as compound-Fe2+ complex formation by UV-vis spectroscopy
[6] = test system: Staphylococcus aureus; experiment: Antibacterial activity against methicillin-resistant Staphylococcus aureus clinical isolate 1 assessed as bacterial growth inhibition; assay type: functional
[7] = test system: Staphylococcus aureus; experiment: Antibacterial activity against methicillin-resistant Staphylococcus aureus 147 assessed as bacterial growth inhibition; assay type: functional
[8] = test system: Staphylococcus aureus; experiment: Antibacterial activity against methicillin-resistant Staphylococcus aureus clinical isolate 2 assessed as bacterial growth inhibition; assay type: functional
[9] = test system: Staphylococcus aureus; experiment: Antibacterial activity against methicillin-resistant Staphylococcus aureus 156 assessed as bacterial growth inhibition; assay type: functional
[10] = test system: Staphylococcus aureus; experiment: Antibacterial activity against methicillin-resistant Staphylococcus aureus 138 assessed as bacterial growth inhibition; assay type: functional
[11] = test system: Staphylococcus epidermidis; experiment: Bactericidal activity against methicillin-resistant Staphylococcus epidermidis ATCC 35984 planktonic cells assessed as planktonic eradication incubated for 24 hrs followed by incubation for overnight in fresh medium by Calgary biofilm device assay; assay type: functional
Procedure, shortened: (§3)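 Calgary biofilm device. Biofilms grown 24 h at 37 °C in TSB with 0.5% glucose, then challenged 24 h with twofold compound dilutions. 20 μL of challenge medium transferred into fresh TSB with 0.5% glucose and incubated overnight at 37 °C. MBC is the concentration with no visible turbidity. At least three independent experiments.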

[12] = test system: Staphylococcus aureus; experiment: Antibiofilm activity against methicillin-resistant Staphylococcus aureus BAA-1707 biofilms assessed as biofilm eradication incubated for 24 hrs followed by incubation for 24 hrs in fresh medium by Calgary biofilm device assay; assay type: functional
Procedure, shortened: (§4)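 Calgary biofilm device. Mid-log culture diluted 1000-fold in TSB with 0.5% glucose; biofilms grown on pegs 24 h at 37 °C. Pegs washed and challenged with twofold compound dilutions for 24 h at 37 °C, then moved to fresh medium for 24 h. MBEC is the lowest concentration leaving wells non-turbid. At least three independent experiments.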

[13] = test system: J774; experiment: Cytotoxicity against mouse J774 cells assessed as reduction in cell viability […] by Alamar blue assay; assay type: toxicity, cell-based
[14] = test system: Staphylococcus aureus; experiment: Bactericidal activity against methicillin-resistant Staphylococcus aureus BAA-1707 planktonic cells assessed as planktonic eradication incubated for 24 hrs followed by incubation for overnight in fresh medium by Calgary biofilm device assay; assay type: functional; procedure, shortened: as §3
[15] = test system: HepG2; experiment: Cytotoxicity against human HepG2 cells assessed as reduction in cell viability […] by Alamar blue assay; assay type: toxicity, cell-based
[16] = test system: Mycobacterium tuberculosis; experiment: Antibacterial activity against Mycobacterium tuberculosis CDC1551 assessed as bacterial growth inhibition incubated for 5 days by luminescence based analysis; assay type: functional; details: CDC1551, 120 h, time 5 day
Procedure, shortened: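 Bioluminescent Mtb-lux CDC1551 reporter grown in Middlebrook 7H9 with 0.05% Tween 80, 10% OADC and kanamycin to OD600 0.4–0.8, then diluted to OD600 0.02. Added to twofold drug dilutions (0.003–200 μM). Incubated 5 days at 37 °C, 5% CO2. Luminescence read against 1% DMSO and 10 μM rifampicin controls to give % growth inhibition. MIC taken from a modified Gompertz fit.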

[17] = test system: Erythrocyte; experiment: Hemolytic activity against human RBC at 200 uM measured after 1 hr; assay type: toxicity, cell-based
Procedure, shortened: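 2% hRBCs exposed to compound at 200 μM final, added from DMSO stock, for 1 h at 37 °C. Supernatant OD read at 405 nm. Hemolysis normalized between DMSO (0%) and Triton X (100%); three independent experiments.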

[18] = test system: Staphylococcus aureus; experiment: Antibacterial activity against methicillin-resistant Staphylococcus aureus 129 assessed as bacterial growth inhibition; assay type: functional
[19] = test system: Staphylococcus aureus; experiment: Antibacterial activity against methicillin-resistant Staphylococcus aureus BAA-44 assessed as bacterial growth inhibition incubated for 16 hrs by broth microdilution susceptibility test; assay type: functional; procedure, shortened: as §1
[20] = test system: Enterococcus faecalis; experiment: Antibacterial activity against Enterococcus faecalis OG1RF ATCC 47077 assessed as bacterial growth inhibition incubated for 16 hrs by broth microdilution susceptibility test; assay type: functional
[21] = test system: Enterococcus faecium; experiment: Antibiofilm activity against methicillin-resistant vancomycin-resistant Enterococcus faecium ATCC 700221 biofilms assessed as biofilm eradication incubated for 24 hrs followed by incubation for 24 hrs in fresh medium by Calgary biofilm device assay; assay type: functional; procedure, shortened: as §4

Molecule `Oc1cc(Cl)cc2nc3ccccc3nc12` has an MIC [1] of over 50 µM, an MIC [2] of 25 µM (≈ 5.77 µg/mL) and a pKa at 125 µM [3] of 8.04. The MIC [4] was 18.8 µM (≈ 4.34 µg/mL) and the Activity [5] was “Active”.

For `COc1cccc(OC)c1C(=O)N[C@@H]1C(=O)N2[C@@H]1SC(C)(C)[C@@H]2C(=O)O` [METHICILLIN], the MIC [6] was at least 37.5 µM, the MIC [7] was at least 37.5 µM and the MIC [8] was at least 37.5 µM. The MIC [9] was at least 37.5 µM.

In the case of `CCSc1c(Br)c(O)c2nc3cccc(C)c3nc2c1Br`, the MIC [10] is reported as 0.31 µM (≈ 0.133 µg/mL), the MBC [11] is reported as 12.5 µM (≈ 5.35 µg/mL) and the MIC [6] is reported as 0.31 µM (≈ 0.133 µg/mL). For the same molecule, the pKa at 125 µM [3] was 7.88, the MBEC [12] was 200 µM and the IC50 [13] was over 100 µM. For the same molecule, the MBC [14] was 50 µM (≈ 21.4 µg/mL), the IC50 [15] was over 200 µM and the MIC [16] was 1.69 µM (≈ 0.724 µg/mL). For the same molecule, the Activity [17] was 5.7%, the MIC [7] was 0.31 µM (≈ 0.133 µg/mL) and the MIC [18] was 0.31 µM (≈ 0.133 µg/mL). The MIC [19] was 0.3 µM (≈ 0.128 µg/mL), the MIC [8] was 0.31 µM (≈ 0.133 µg/mL) and the MIC [9] was 0.31 µM (≈ 0.133 µg/mL). The MIC [20] was 0.78 µM (≈ 0.334 µg/mL) and the MBEC [21] was 3.13 µM.

Source: ChEMBL document CHEMBL5154634, “A Modular Synthetic Route Involving N-Aryl-2-nitrosoaniline Intermediates Leads to a New Series of 3-Substituted Halogenated Phenazine Antibacterial Agents” (J Med Chem, 2021)
